The source of these data is ChEMBL document CHEMBL4513216, “Probing the Open Global Health Chemical Diversity Library for Multistage-Active Starting Points for Next-Generation Antimalarials” (ACS Infect Dis, 2020).

The series can be described thus: Toxicity liver stage against HepG2, at 10uM. To be noted: human, HepG2-A16-CD81EGFP cells; read-out: INHIBITION
In kind it is cell-based. Further details: test concentration 10 uM, cell line HepG2-A16-CD81EGFP. In outline: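 Uninfected HepG2-A16-CD81EGFP cells, 3 × 10^3 per well, 1536-well, plated on prespotted compound at 10 μM final, parasite-free screening media added to match infected plates; puromycin 10 μM positive, DMSO 0.5% negative; run in parallel with 48 h PbLuc assay at 37 °C, 5% CO2; viability by CellTiter-Glo luminescence, normalized to controls.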
For the compound `CC(C)NC(=O)[C@@H]1CCO[C@@H]2CCN(c3ncccn3)C[C@H]21`, the cytotoxicity at 10 µM is -7.6%.
On to `Cc1nc(CN2CCCN(C(=O)C(C)OCC3CC3)CC2)cs1` (stereo not drawn), for which the cytotoxicity at 10 µM was -3.87%.
With `Cc1nn(C(C)(C)C)c(=O)n1CC(=O)NC(C)(C)C`, the cytotoxicity at 10 µM amounted to 1.45%.
For the compound `c1csc(CN2Cc3[nH]nc(COCC4CC4)c3C2)c1`, the cytotoxicity at 10 µM worked out at 6.22%.
For the compound `COc1c(C2CCCN2Cc2c(C)noc2C)c(C)nn1C` (stereo not drawn), the cytotoxicity at 10 µM was 5.73%.
Next, `CCCN(Cc1cnc2ccccc2n1)Cc1ccccc1OC`: -40.1%.
`Cc1ccc2c(n1)N(C)CCN(Cc1cnn(C)c1)C2`: the cytotoxicity at 10 µM stood at 3.04%.
As for `Cc1nccn1-c1ccc(C(=O)NCC(F)(F)F)nn1`, the cytotoxicity at 10 µM was -2.35%.
In the case of `CC(Nc1cccc(CN2CCOC2=O)c1)C(=O)NC(N)=O` (stereo not drawn) it was -7.44%; in that of `COc1cccc(CC(=O)N2CCCC(n3nc(C)cc3C)C2)c1` (stereo not drawn), 0.441%.
On to `Cc1ccc(CN2Cc3c(C(=O)N4CCCC4)nn(C)c3C2)s1`, for which the cytotoxicity at 10 µM is -0.704%.
Regarding `Cn1ccnc1CN1CCCC(Cc2ccccn2)C1` (stereo not drawn), the cytotoxicity at 10 µM is 2.75%.
Turning to `Cc1nc(C)n(CC2CCCN(Cc3nnc(C(C)(C)C)o3)C2)n1` (stereo not drawn), the cytotoxicity at 10 µM is -11%.
As for `Cc1ccc(C)c(S(=O)(=O)CCN2CCc3c(ncn3C)C2)c1`, the cytotoxicity at 10 µM is -12.5%.
Turning to `Cc1ncsc1CN1C[C@@H]2CC[C@H]1CN(Cc1ccccc1)C2`, the cytotoxicity at 10 µM was -14.1%.
In the case of `Cn1cc(S(=O)(=O)N(CC(F)(F)F)C2CC2)cc1C(N)=O`, the cytotoxicity at 10 µM is -5.02%.
With `COc1c(CNCc2ccc(N3CCOCC3)nc2)c(C)nn1C`, the cytotoxicity at 10 µM came to 9.5%.
`CN1CCCC(CCC(=O)N2CCc3c(nc(CC4CC4)[nH]c3=O)C2)C1` (stereo not drawn): the cytotoxicity at 10 µM is -8.61%.
Take `Cc1cc(NC(=O)CN2CCn3c(nnc3C(C)C)C2)on1`: the cytotoxicity at 10 µM stood at 5.05%.
In the case of `COc1c(C)cnc(CN(C)C2CCCCC2)c1C`, the cytotoxicity at 10 µM was 20.5%.
On to `CSCc1noc(CN2CCCCC2CCc2ccc(O)cc2)n1` (stereo not drawn), for which the cytotoxicity at 10 µM is -1.58%.
Next, `CC(C)(C)CN1CCCC2(CCN(C(=O)c3cn[nH]c3)C2)C1` (stereo not drawn): 2.87%; `Cn1cc(C(=O)N2CC[C@@]3(O)CCN(C(=O)C4CCC4)C[C@H]3C2)cn1`: -140%.
As for `O=C1NCCCCC1NCc1csc(-c2ccccn2)n1` (stereo not drawn), the cytotoxicity at 10 µM was found to be 7.5%.
On to `COc1ccc(S(=O)(=O)N2CCC(O)(CN(C)C)C2)cc1` (stereo not drawn), for which the cytotoxicity at 10 µM was -3.36%.
Next, `CC(C)CCNc1nc(C(=O)NC2CC2)cs1`: 0.461%; `Cn1cnnc1C1CCCN(C(=O)c2cc(Cl)c(Cl)n2C)C1` (stereo not drawn): -4.9%.
Regarding `CNC(=O)CN1CCCC12CCN(C(=O)c1ccc(F)cc1)CC2`, the cytotoxicity at 10 µM amounted to 5.03%.
As for `COc1ccc(NC(=O)N2CCCC(CO)C2)c(C)c1` (stereo not drawn), the cytotoxicity at 10 µM is -8.33%.
Turning to `O=C(NC1CCCC1)[C@H]1CC[C@@H]2[C@@H](CCN2c2ncc(F)cn2)O1`, the cytotoxicity at 10 µM amounted to 0.441%.
With `CN1CC(c2ccccc2)CC12CCN(C(=O)c1ccncc1)CC2` (stereo not drawn), the cytotoxicity at 10 µM is -7.96%.
For the compound `COc1ccc(OC)c(CNCc2c(C(C)C)nn(C)c2N(C)C)c1`, the cytotoxicity at 10 µM was -5.89%.
In the case of `COCCNC(=O)Cn1nc(C(C)C)c2cnn(C(C)(C)C)c2c1=O` it was -21.9%.
As for `C[C@@H]1CN(C2CCN(Cc3nn(C)c4cccc(Cl)c34)CC2)C[C@H](C)O1`, the cytotoxicity at 10 µM is -6.48%.
For the compound `C[C@@H]1CN(C(=O)Cc2ccsc2)C[C@]12CCN(CCN(C)C)C2=O`, the cytotoxicity at 10 µM was -1.1%.
`Cc1nc(C)c(C(=O)N2CCCc3c(F)ccc(F)c32)o1`: the cytotoxicity at 10 µM stood at 7.19%.
Consider `Cc1cnn(C2CCCN(C(=O)CCCOc3ccccc3F)C2)c1` (stereo not drawn), for which the cytotoxicity at 10 µM is -7.52%.
Turning to `Cc1cc(C(=O)NCc2ccco2)nn1C`, the cytotoxicity at 10 µM was -2.8%.
`Cc1cc(C(=O)N[C@H]2CN(CCO)C[C@@H]2C2CC2)sc1C`: the cytotoxicity at 10 µM was 1.18%.
As to `COC(=O)c1cccc(CNC(=O)CC(F)(F)F)c1`, the cytotoxicity at 10 µM is 17.4%.
As for `Cn1cc(CN2CCCN(CCCc3ccccc3)CC2)cn1`, the cytotoxicity at 10 µM was -50.8%.
In the case of `OC1(CNc2ccccc2)CCNCC1` it was -1.9%; in that of `CC(C)CN(Cc1nc2c(cnn2C)c(=O)[nH]1)C(C)C`, -9.96%; in that of `O=C1CCN(C(=O)c2csc(-c3ccc(C(F)(F)F)cc3)n2)CCN1`, -12.3%.
`CCCOCCn1ncc(N2CCc3ccccc3C2)cc1=O`: the cytotoxicity at 10 µM was 2.63%.
Next, `CCOc1cccc(COC(=O)c2scnc2C)n1`: -0.966%; `CNS(=O)(=O)c1ccc(CNC(=O)NCc2cc[nH]n2)cc1`: 1.91%; `COc1ccc2c(c1)C(NCCc1ccccn1)CCCO2` (stereo not drawn): -6.03%.
As for `O=C(O)c1ccccc1-c1ccc(CN2CC(O)C2)cc1`, the cytotoxicity at 10 µM was -0.363%.
Next, `O=S(=O)(Cc1ccc(F)cc1F)NCCOc1cccnc1`: -45.9%; `COC(=O)c1ccc(N2CCN(C(=O)c3ccn(C)c(=O)c3)CC2)cc1`: 2.7%.
Next, `c1cnnc(N2CCCC2CNCc2csc(-c3ccco3)n2)c1` (stereo not drawn): -8.42%; `CN1C(=O)C2(CCN(CC3CCC3)C2)c2ccccc21` (stereo not drawn): -71.3%; `N#Cc1ccc(N2CCC(OC3CCOCC3)CC2)cc1Cl`: 1%.
Next, `COc1ccc(NCCC(=O)NCc2cccnc2N(C)C)cc1`: -2.06%; `CC(C)c1nn(C)c(Cl)c1CNC1CCOc2ccccc21` (stereo not drawn): 53.2%; `NCC(CO)Cc1cccc(OC(F)(F)F)c1` (stereo not drawn): 3.2%.
In the case of `Cc1cnn(CC2CCCN2C(=O)c2cc3ccccc3[nH]2)c1` (stereo not drawn), the cytotoxicity at 10 µM was -0.433%.
On to `CC(CCc1ccccc1)NC(=O)CNCCCN(C)C` (stereo not drawn), for which the cytotoxicity at 10 µM is -3.83%.
Take `Cc1cccc(C(=O)N(C)Cc2cc(Br)cs2)n1`: the cytotoxicity at 10 µM is -5.1%.
On to `COCCN1C[C@@H](C(=O)O)[C@H](c2ccccc2C)C1`, for which the cytotoxicity at 10 µM was 3%.
For the compound `COc1ccc(OCCN2CCOCS2(=O)=O)cc1`, the cytotoxicity at 10 µM was 2.6%.
In the case of `CC(C)N(CC(N)=O)C(=O)c1cc(F)ccc1N1CCN(C)CC1`, the cytotoxicity at 10 µM was found to be 7.66%.
For the compound `Cc1cccc(N2CCC3(CCN(C(=O)c4cccnc4)CC3)C2)n1`, the cytotoxicity at 10 µM is -0.482%.
As for `Cc1ccnc(OCC(=O)N2CCN(c3ncccn3)CC2)n1`, the cytotoxicity at 10 µM was -0.849%.
`Cc1cc(C)nc(CN(C)C(=O)C(c2cccnc2)N2CCCC2)c1` (stereo not drawn): the cytotoxicity at 10 µM was -45.4%.
Consider `Cc1ccc(N2CCCC(NCc3ccccn3)C2)nn1` (stereo not drawn), for which the cytotoxicity at 10 µM amounted to 0.301%.
Next, `CN(CCc1ccccc1)Cc1nc(Cc2cccc(F)c2)no1`: 0.276%; `CCN1C[C@@H]2[C@@H](OC)CCN(S(=O)(=O)c3ccccc3F)[C@@H]2C1`: -0.902%; `Cc1ccsc1CN(Cc1cccnc1)C1CC(C)(C)NC(C)(C)C1`: -10.7%.
As for `O=c1cc(Cn2cncn2)nc2n1CCCN(Cc1ccsc1)C2`, the cytotoxicity at 10 µM was -0.123%.
Regarding `Cc1cnn(CC2CCCN2C(=O)c2ccc3nnc(C)n3c2)c1` (stereo not drawn), the cytotoxicity at 10 µM was -8.11%.
As to `Cc1ccc(-c2cc(CNC(=O)N3CCC(O)CC3)on2)cc1`, the cytotoxicity at 10 µM is -4.62%.
In the case of `COC1CCCN(Cc2cc(O)c3cc(C)cc(C)c3n2)C1` (stereo not drawn) it was 3.54%.
In the case of `Cc1occc1CNC(=O)C1(C)CCCN(C(=O)c2ccccc2)C1` (stereo not drawn) it was -7.01%; in that of `CC(C)COC[C@H]1CC[C@H]2[C@H](CCN2C(=O)c2ccncc2F)O1`, -0.171%.
Take `Cn1ccc(CN2CCC(Cc3ccccc3)CC2)cc1=O`: the cytotoxicity at 10 µM was 1.78%.
As to `Cc1cnn(CCNCc2ccc(F)cc2Cl)c1`, the cytotoxicity at 10 µM is -5.16%.
For `c1ccc(CN2CCC3(CC2)CCN(Cc2cccs2)C3)nc1`, the cytotoxicity at 10 µM is 4.17%.
In the case of `CC(Sc1nnc(C2CC2)n1CC(N)=O)c1ccc(F)cc1F` (stereo not drawn) it was -1.7%; in that of `Cc1ccnc(C2CN(Cc3cnn(-c4ccccc4C(=O)O)c3)C2)n1`, 6%; in that of `CCN(CC)c1ncc(CNCC2CCCn3ccnc32)s1` (stereo not drawn), -29.9%.
For the compound `CCOCC(=O)N1CCC(c2nccn2Cc2cscn2)CC1`, the cytotoxicity at 10 µM was -5.58%.
Next, `O=C(CC1CC1)N1CC[C@H]2[C@@H]1CCC(=O)N2c1cccnc1`: 3.06%; `CCc1cnc(CN2CCC(N(Cc3noc(CC)n3)C(C)=O)C2)o1` (stereo not drawn): -4.17%; `CN(C)c1ccc(CNC(=O)c2ccc(Cl)cc2F)cc1`: -8.33%.
Take `CN(C)Cc1nnn2c1CN(Cc1cccnc1)CCC2`: the cytotoxicity at 10 µM is 5.69%.
In the case of `CC(C)c1nc2n(n1)CC(NCc1nc(-c3cccnc3)no1)CC2` (stereo not drawn) it was 4.04%.
Next, `CC(C)CN1CC[C@H](c2nnc(COc3ccc(F)cc3)o2)C1`: -1.81%.
Next, `Cc1cc(CN2CCCn3nc(CCC(=O)O)cc3C2)ccc1F`: 2.28%; `Cc1ncccc1C(=O)NC1(c2cccc(F)c2)CCOCC1`: 10.3%; `CCn1cnnc1CNC(=O)c1ccc(Cl)cc1F`: -0.457%.
Consider `CCN1Cc2ccccc2N(C(=O)C2CCC2)CCC1=O`, for which the cytotoxicity at 10 µM is -3.53%.
`O=C(Nc1cnccn1)[C@H]1CC[C@@H]2[C@@H](CCN2Cc2ccoc2)O1`: the cytotoxicity at 10 µM was found to be 8.86%.
Consider `CC(Cn1cccn1)NCc1nc(-c2cccc(Cl)c2)no1` (stereo not drawn), for which the cytotoxicity at 10 µM is -9.21%.
Consider `O=c1[nH]c(CN2CCCC(Cn3cncn3)C2)nc2ccccc12` (stereo not drawn), for which the cytotoxicity at 10 µM was -12.4%.
In the case of `Cc1cccc(Nc2nccnc2C2CCCN2CC(=O)N(C)C)n1` (stereo not drawn), the cytotoxicity at 10 µM is -5.28%.
As to `Cc1nc(C)n(CCNC(=O)C2(C)CC(c3ccccc3)=NO2)n1` (stereo not drawn), the cytotoxicity at 10 µM worked out at 7.92%.
